SENP8 block-1 – blocks human SENP8 cleavage of Nedd8 substrate | inhibition, % at 20 µM | recombinant SENP8, Nedd8 substrate fluorescence | 360,000 tested, 0.64% active; in the data active = inhibition mostly above about 40%, no sharp cut-off; inactive = mostly below about 27%
Target sequence (Q96LD8 whole entry, looked up): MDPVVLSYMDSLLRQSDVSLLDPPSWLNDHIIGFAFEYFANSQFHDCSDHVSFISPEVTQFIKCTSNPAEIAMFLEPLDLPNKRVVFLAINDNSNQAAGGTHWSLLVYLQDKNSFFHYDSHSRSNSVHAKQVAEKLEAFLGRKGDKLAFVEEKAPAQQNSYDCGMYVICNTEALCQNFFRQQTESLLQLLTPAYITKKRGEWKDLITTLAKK
SENP1 inh – SENP1 (human) catalytic domain inhibition; Q9P0U3; recombinant SENP1 catalytic domain, CyPet-SUMO1-YPet FRET cleavage; inhibition, % at 10 µM; 360,000 tested, 0.21% active; AID 624204;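 active = inhibition at least 30% at 10 µM, raw YFP signal under a set limit, fluorescence ratio 0.5 to 1.5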;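 note: 0% = enzyme with DMSO and 100% = no enzyme wells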
Target sequence (Q9P0U3 419-644 limits assumed): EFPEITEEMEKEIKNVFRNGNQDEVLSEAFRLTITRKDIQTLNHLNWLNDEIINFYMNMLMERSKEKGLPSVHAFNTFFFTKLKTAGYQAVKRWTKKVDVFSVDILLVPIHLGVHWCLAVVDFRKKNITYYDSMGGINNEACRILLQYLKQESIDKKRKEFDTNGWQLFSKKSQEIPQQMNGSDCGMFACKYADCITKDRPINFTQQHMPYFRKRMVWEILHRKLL
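material = recombinant human SENP1 catalytic domain, His6-tagged | quantity = 20 pM enzyme | reagent = 25 nM SUMO1 FRET substrate | compound dosing = 10 µM single point, 0.5% DMSO | timing = 50 min enzyme reaction, room temperature, light-protected | detection = FRET, CFP and YFP emission | control set = no-enzyme low, enzyme-DMSO high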
SENP6 inh – inhibitors of human SENP6 protease; inhibition, % at 10 µM; Recombinant SENP6 catalytic domain, aminoluciferin luminescence; 330,000 tested, 1.8% active; AID 2599;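 active = inhibition above about 50% at the single tested dose, limit read from the data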;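 note: plate controls were DMSO wells with enzyme for no effect and DMSO wells lacking enzyme for full effect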
SENP8 block-2 – blocks the human protease SENP8. Q96LD8. purified SENP8, Z-RLRGG-aminoluciferin cleavage, luminescence. AID 2540. 330,000 tested, 1.2% active. inhibition, % at 10 µM; in the data active = inhibition above about 50%
SENP7 block – SENP7 protease inhibition; recombinant SENP7, Z-RLRGG-aminoluciferin luminescence, 40 min; inhibition, % at 5 µM; 330,000 tested, 1.5% active;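 active = inhibition above about 50% at the single test dose, limit read from the data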;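 note: plate controls were DMSO with enzyme for no effect and no enzyme buffer wells for full effect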
HSP90 refold inh – HSP90 refolding inhibition in rabbit reticulocyte lysate; luciferase refolding luminescence, 3 h; 290,000 tested, 0.91% active; inhibition, % at 5.6 µM;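 active = inhibition above the screen-wide mean plus 3 SD, computed separately per campaign, cut at about 16% in these data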;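 note: 0% = DMSO wells and 100% = 60 µM geldanamycin wells; inhibitors lower the luminescence because luciferase stays unfolded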
SENP8 conf – confirmation of human SENP8 protease inhibitors | Recombinant SENP8, Z-RLRGG-aminoluciferin luminescence, 60 min | inhibition, % at 12.5 µM | AID 488912 | 6,200 tested, 40% active | shares compounds with SENP7 block;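 active = mean inhibition across replicates above about 50%, limit read from the data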
SENP6 conf – confirmation of human SENP6 protease inhibitors | recombinant SENP6, Z-RLRGG-aminoluciferin luminescence | inhibition, % at 12.5 µM | AID 488915 | shares compounds with SENP7 block | 6,200 tested, 58% active
SENP7 confirm – confirmation of human SENP7 protease inhibitors; shares compounds with SENP7 block; recombinant SENP7, Z-RLRGG-aminoluciferin luminescence, 40 min; inhibition, % at 12.5 µM; 6,200 tested, 69% active
Casp3 select – inhibits human caspase-3 in SENP selectivity test; purified caspase-3, Z-DEVD-aminoluciferin luminescence, 60 min; 6,200 tested, 60% active; AID 488918; inhibition, % at 12.5 µM; shares compounds with SENP7 block;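 active = mean inhibition above about 50%, limit read from the data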;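 note: plate controls were enzyme with DMSO for no effect and wells without caspase-3 for full effect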
Luc interf – interferes with luciferase luminescence in SENP counter-screen; shares compounds with SENP7 block; Pre-incubated SENP8/Z-RLRGG-aminoluciferin, luciferase luminescence interference; inhibition, % at 12.5 µM; 6,200 tested, 39% active; AID 488919;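 active = mean inhibition above about 50% when retested at one dose, limit read from the data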;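 note: plate controls were DMSO wells with completed reaction for no effect and substrate without enzyme for full effect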
* hit, by the source's call; . = no result given. Hits are enriched below; roughly 2.9% of the tested compounds scored in any of these assays.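 Rule for the calls, unless noted: active = mean inhibition above about 50% in the one-dose retest (limit read from the data); inactive = the rest.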

SMILES | SENP8 block-1 | SENP1 inh | SENP6 inh | SENP8 block-2 | SENP7 block | HSP90 refold inh | SENP8 conf | SENP6 conf | SENP7 confirm | Casp3 select | Luc interf
Cc1nn(-c2ccccc2)c(Cl)c1/C=N/NC(N)=O | 3.1 | 2.6 | -5.7 | 0.8 | 8.2 | -3.7 | . | . | . | . | .
Cc1nc(-c2ccccc2)sc1-c1ccnn1C | -420.4 | 1.2 | -4.4 | -5.0 | 6.8 | -3.3 | . | . | . | . | .
CCOC(=O)NNc1ccc2nonc2c1[N+](=O)[O-] | . | . | 63.9* | 61.1* | 12.2 | 10.5 | 66.0* | 79.9* | 41.9 | 30.1 | 6.4
O=C(Nc1ccccc1Cl)Nc1ccccc1Cl | 8.0 | 0.4 | -7.7 | -7.6 | 4.4 | 0.7 | . | . | . | . | .
COC(=O)c1ccc(COc2ccccc2/C=C/C(=O)c2ccc(OCC(=O)O)cc2)cc1 | 16.7 | -0.3 | 55.4* | 31.4 | 5.3 | 2.4 | 16.3 | 10.2 | 29.8 | 27.0 | 48.6
C=C(c1cn(C(C)=O)c2ccccc12)c1cn(C(C)=O)c2ccccc12 | -6.2 | -2.9 | . | . | . | . | . | . | . | . | .
CN(C)c1ccc(N=Nc2cccc3ccoc23)cc1 | 24.0 | 4.9 | 86.3* | 83.8* | 90.5* | 0.5 | 77.0* | 76.7* | 94.0* | 48.0 | 28.3
Cc1ccc2c(c1)COc1c3ccc(C(=O)N4CCCCC4)cc3nn1-2 | -33.3 | 2.9 | 84.2* | 81.3* | 80.2* | . | 45.1 | 87.0* | 95.8* | 86.4* | 18.0
COc1cc(C=C2C(=O)c3ccccc3C2=O)cc(OC)c1 | 11.3 | 0.6 | 2.7 | -4.7 | 4.0 | -4.4 | . | . | . | . | .
COc1ccccc1C(CNC(=O)CCNC(=O)c1ccccc1Cl)N1CCCC1 (stereo not given) | 26.8 | 3.7 | 5.4 | -2.3 | -4.4 | . | . | . | . | . | .
COc1cc(/C=C2/SC(=S)N(Cc3ccccc3)C2=O)ccc1O | 28.7 | -28.9 | 49.1 | 0.0 | 4.3 | -4.0 | . | . | . | . | .
O=C(CC1OC(=O)c2ccccc21)Nc1cc(Cl)ccc1N1CCCC1 (stereo not given) | 3.8 | -0.7 | -1.1 | -1.7 | -9.7 | . | . | . | . | . | .
CCN(C(=O)CSc1nnc(SC(C)C)s1)C1CCS(=O)(=O)C1 (stereo not given) | 5.3 | 2.8 | -3.2 | -3.1 | 4.0 | . | . | . | . | . | .
Cc1cc(C)n2nc(C(=O)OCC(=O)N(C)C3CCCCC3)nc2n1 | 15.0 | 2.1 | -8.0 | -8.5 | 6.5 | . | . | . | . | . | .
O=C1NC(=Nc2ccccc2)S/C1=C/c1cccs1 | 9.9 | -1.9 | 16.8 | 59.5* | 32.2 | 0.7 | 26.6 | 45.8 | 19.7 | 38.9 | 23.3
COc1cc(/C=N/NC(=O)c2nonc2C)ccc1O | 15.0 | 1.0 | 66.9* | 82.4* | 77.4* | -2.5 | 89.2* | 89.2* | 98.1* | 96.6* | 89.3*
COc1ccc(C(C)(C)C)cc1NC(=O)CNc1cccc2ccccc12 | -330.8 | -20.8 | 77.2* | 48.4 | 24.7 | 4.5 | 11.7 | 9.6 | 9.4 | 3.8 | 2.1
CCOC(=O)Cn1c(C)nc2c(C(=O)OCC)sc(C)c2c1=O | -241.4 | 2.1 | -22.1 | 2.4 | 1.8 | -2.4 | . | . | . | . | .
Cc1ccc(C(=O)CC(=O)c2ccccc2)cc1 | 20.5 | -0.1 | 74.7* | 69.6* | 66.2* | -1.7 | -4.0 | 65.5* | 91.3* | 50.5* | 44.3
CCOCCn1cnc2sc(C(=O)Nc3nc(C)c(C(=O)OCC)s3)c(C)c2c1=O | . | . | 52.8* | 79.3* | 82.9* | -1.2 | 9.6 | 5.1 | 9.5 | 3.4 | 3.7
CCOC(=O)c1sc(NC(=O)c2ccccc2OC)nc1C | -112.8 | 2.5 | 97.0* | 97.7* | 101.7* | -2.9 | 79.8* | 70.3* | 99.3* | 63.3* | 12.7

Screening results (PubChem)
